Measured values collected from several papers.
Protocols differ between the studies behind these lines.
PPO3: PPO3 (Agaricus bisporus, UniProt C7FF04)
CNR1: Cannabinoid receptor 1 (CNR1, Homo sapiens, UniProt P21554)

| SMILES | target | read-out | action | technique | tested at | endpoint | result |
| --- | --- | --- | --- | --- | --- | --- | --- |
| [2H]c1c([2H])c([C@]2([2H])CCCN2C(=O)C(C)(C)Oc2ccc3cn[nH]c3c2)c([2H])c([2H])c1C([2H])([2H])[2H] | Mitogen-activated protein kinase kinase kinase 3 (MAP3K3, Homo sapiens, UniProt Q99759) | binding | – | competition with immobilised ligand | 1 µM | remaining binding | 100% |
| COc1cc(/C=C/C(=O)O)ccc1OCc1cn(CC(=O)Nc2ccccc2C)nn1 | PPO3 | enzyme activity | inhibitor | – | 40 µM | inhibition | 16% |
| CC(C)CC(=O)OC[C@H]1O[C@@](C#N)(c2ccc3c(N)ncnn23)[C@H](O)[C@@H]1O | CNR1 | cell-free assay | – | – | 20 µM | inhibition | -4% |
| CCCCC/C=C\C/C=C\C/C=C\C/C=C\CCCC(=O)OC(CO)CO | CNR1 | β-arrestin recruitment | agonist | – | – | Emax | 96% |
| c1cncc([C@@H]2CCCN2)c1 | Neuronal acetylcholine receptor; alpha4/beta2 (Rattus norvegicus, UniProt P09483+P12390) | ligand displacement | – | radioligand | 50 µM | inhibition | 88.1% |
| COc1cc2c3c(c1OC)-c1c(OC)ccc(Br)c1CC3N(C)CC2 (stereo not shown) | 5-hydroxytryptamine receptor 2A (HTR2A, Homo sapiens, UniProt P28223) | ligand displacement | – | radioligand | 10 µM | inhibition | 80% |
| CCCCC/C=C\[C@H](C)/C=C\C/C=C\Cc1ccccc1CCCC(=O)OC(CO)CO | CNR1 | β-arrestin recruitment | agonist | – | – | Emax | 10% |
| COc1cc(/C=C/C(=O)O)ccc1OCc1cn(CC(=O)Nc2cccc([N+](=O)[O-])c2)nn1 | PPO3 | enzyme activity | inhibitor | – | 40 µM | inhibition | 12.1% |
| CN1CCC[C@H]1c1cccnc1 | Histamine H4 receptor (HRH4, Homo sapiens, UniProt Q9H3N8) | ligand displacement | – | – | 50 µM | inhibition | -19.9% |
| CCCCCc1ccccc1C/C=C\C/C=C\C/C=C\CCCC(=O)N[C@H](C)CO | CNR1 | β-arrestin recruitment | agonist | – | – | Emax | 42% |
| COc1cc(/C=C/C(=O)O)ccc1OCc1cn(CC(=O)Nc2ccc(Cl)cc2Cl)nn1 | PPO3 | enzyme activity | inhibitor | – | 40 µM | inhibition | 7.73% |
| CCCCC/C=C\C/C=C\C/C=C\Cc1ccccc1CCCC(=O)N[C@H](C)CO | CNR1 | β-arrestin recruitment | agonist | – | – | Emax | 80% |
| COc1cc(/C=C/C(=O)O)ccc1OCc1cn(CC(=O)Nc2ccc(Cl)cc2)nn1 | PPO3 | enzyme activity | inhibitor | – | 40 µM | inhibition | 12.3% |
